The subject of one data set is U-251. Put plainly: Growth inhibition of human U251 cells after 48 hrs by sulforhodamine B assay. The format is functional. The essentials:
(§1)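 Cells in 96-well plates were exposed for 48 h at 37 °C in 5% CO2 to compounds at 0.25, 2.5, 25 and […] in DMSO/RPMI. Doxorubicin was the positive control at […]. Cells were then fixed with 50% trichloroacetic acid and stained with sulforhodamine B, with protein read at 540 nm. TGI (the concentration where T = T0) was taken by non-linear regression of each cell line's concentration-response curve.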

A further data set has as its system MCF7. Put plainly: Growth inhibition of human MCF7 cells after 48 hrs by sulforhodamine B assay. The format is functional. The essentials: as §1
(In general: Sulforhodamine B stains cellular protein and so reports cell mass.)

A short description of data set [1]: Growth inhibition of human NCI/ADR cells after 48 hrs by sulforhodamine B assay. The format is functional. In short, it runs like this: as §1
Another data set concerns 786-0. Kind of data set: Growth inhibition of human 786-0 cells after 48 hrs by sulforhodamine B assay. The format is functional. The essentials: as §1
The subject of the next data set is NCI-H460. Put plainly: Growth inhibition of human NCI-H460 cells after 48 hrs by sulforhodamine B assay. Format: functional. The essentials: as §1
The test system of a further data set is OVCAR-3. Kind of data set: Growth inhibition of human OVCAR3 cells after 48 hrs by sulforhodamine B assay. The format is functional. The essentials:
as §1

The test system of a further data set is HT-29. Put plainly: Growth inhibition of human HT-29 cells after 48 hrs by sulforhodamine B assay. The format is functional. In short, it runs like this: as §1
Data set [2] in a line: Growth inhibition of human HaCaT cells after 48 hrs by sulforhodamine B assay. Format: cell-based. The essentials:
as §1

The values that follow come from ChEMBL document CHEMBL2034868, “Synthesis of methoxylated goniothalamin, aza-goniothalamin and γ-pyrones and their in vitro evaluation against human cancer cells” (Bioorg Med Chem, 2012).

Some results are limits rather than exact numbers.

As for `O=C1C=CC[C@H](/C=C/c2ccccc2)O1` [GONIOTHALAMIN], the GI in the data set with U-251 was 13.7 µM; in the data set on MCF7, 12.7 µM; in data set [1] it was 8 µM; in the data set with 786-0 it was 14.8 µM; in the data set on NCI-H460, 13.6 µM; in the data set on OVCAR-3, 14.2 µM. For the same compound, in the data set on HT-29, the GI amounted to 13.9 µM. The TGI (commonly the concentration giving total growth inhibition) at 48 h in data set [2] was determined as 27.7 µM.

In the case of `COc1ccc(/C=C/C2CC=CC(=O)O2)c(OC)c1` (racemic), the GI stood at 4.6 µM in the data set on U-251; 5.4 µM with MCF7; 8.8 µM in data set [1]; 4.1 µM with 786-0; 6 µM in the data set with NCI-H460; 5.6 µM with OVCAR-3. Further, the GI with HT-29 was 6.6 µM. The compound further registered a TGI at 48 h in data set [2] of 15.8 µM.

As to `COc1ccc(C2CC(=O)C(Br)=CO2)cc1` (centres undefined), the GI with U-251 came out at 46.4 µM; in the data set with MCF7, 42.2 µM; in data set [1] it was 52.9 µM; in the data set on 786-0 it was 33.4 µM; in the data set with NCI-H460 it was 117.7 µM; in the data set with OVCAR-3, 113.5 µM. Further, in the data set with HT-29, the GI came out at 69 µM. In data set [2], this compound yielded a TGI at 48 h of 164 µM.

As for `COc1cc(/C=C/C2CC=CC(=O)O2)cc(OC)c1OC` (racemic), the GI with U-251 was 25.1 µM; with MCF7, 15.3 µM; in data set [1] it was 35.1 µM; with 786-0 it was 18.5 µM; in the data set on NCI-H460 it was 28.8 µM; with OVCAR-3, 44.9 µM. The GI with HT-29 stood at 18.8 µM. In data set [2], this compound registered a TGI at 48 h of 21.6 µM.

As for `COc1ccc(/C=C/C2CC=CC(=O)O2)cc1` (racemic), the GI came out at 20.6 µM in the data set on U-251; 25.5 µM in the data set with MCF7; 17.3 µM in data set [1]; 21.6 µM with 786-0; 28.3 µM with NCI-H460; 61.5 µM in the data set with OVCAR-3. In the data set with HT-29, the GI is 33.7 µM. In data set [2], this compound gave a total growth inhibition concentration (TGI) at 48 h of 58.8 µM.

As for `COc1ccc(/C=C/C2CC=CC(=O)N2)c(OC)c1` (centres undefined), the GI (in the data set on U-251; in the data set with MCF7; in data set [1]; in the data set on 786-0; in the data set on NCI-H460; in the data set on OVCAR-3) was over 964.1 µM each time. The same compound yielded a GI in the data set with HT-29 of over 964.1 µM. Moreover, the total growth inhibition concentration (TGI) at 48 h in data set [2] is over 964 µM.

Consider `COc1ccc(C2CC(=O)C=CO2)cc1` (centres undefined), for which the GI is 226.1 µM with U-251; 172.9 µM with MCF7; 419.6 µM in data set [1]; 197 µM with 786-0; 192.8 µM in the data set on NCI-H460; 248.6 µM in the data set with OVCAR-3. Besides, in the data set on HT-29, the GI worked out at 203.4 µM. In data set [2], this compound came in with a TGI at 48 h of 264 µM.

Turning to `O=C1C=CCC(/C=C/c2ccc(C(F)(F)F)cc2)O1` (racemic), the GI with U-251 was 36.8 µM; in the data set with MCF7, 51 µM; in data set [1] it was 54.8 µM; in the data set on 786-0 it was 44.5 µM; in the data set with NCI-H460 it was 476.9 µM; with OVCAR-3 it was 167.2 µM. Besides, the GI in the data set on HT-29 is 36.2 µM. In data set [2], this compound displayed a concentration for total growth inhibition (TGI) at 48 h of 69.7 µM.

In the case of `O=c1ccoc(/C=C/c2ccccc2)c1`, the GI in the data set on U-251 came to 285.4 µM; in the data set on MCF7, 691.1 µM; in data set [1], 514.2 µM; in the data set with 786-0, 409.9 µM; with NCI-H460, 508.5 µM; with OVCAR-3 it was 545.5 µM. Further, the GI in the data set on HT-29 was 344.1 µM. In data set [2], this compound displayed a concentration for total growth inhibition (TGI) at 48 h of 711 µM.

Consider `COc1ccc(/C=C/C2CC(=O)C=CO2)cc1` (centres undefined), for which the GI in the data set on U-251 turned out to be 151.9 µM; with MCF7, 155.5 µM; in data set [1], 239.3 µM; in the data set with 786-0, 191.5 µM; with NCI-H460, 149.4 µM; with OVCAR-3 it was 87.4 µM. This compound returned a GI with HT-29 of 203.9 µM. This compound also returned a total growth inhibition concentration (TGI) at 48 h in data set [2] of 144 µM.

As to `COc1ccc(/C=C/C2CC=CC(=O)O2)cc1OC` (racemic), the GI was 23.9 µM in the data set on U-251; 7.8 µM with MCF7; 11.6 µM in data set [1]; 10.9 µM in the data set with 786-0; 14.6 µM with NCI-H460; 16.8 µM with OVCAR-3. The same compound returned a GI with HT-29 of 17.2 µM. This compound yielded a TGI at 48 h in data set [2] of 63 µM.

In the case of `O=C1C=CCC(/C=C/c2ccc(C(F)(F)F)cc2)N1` (centres undefined), the GI was 130.3 µM in the data set with U-251; 149.5 µM in the data set on MCF7; 71.8 µM in data set [1]; 127.8 µM in the data set with 786-0; 150.4 µM in the data set on NCI-H460; 126 µM in the data set on OVCAR-3. The same compound gave a GI with HT-29 of 139.2 µM. Total growth inhibition in data set [2] (TGI at 48 h) required 174 µM.

`COc1cc(/C=C/C2CC=CC(=O)O2)cc(OC)c1` (racemic): the GI turned out to be 8.1 µM in the data set with U-251; 9.5 µM in the data set with MCF7; 8.9 µM in data set [1]; 10.6 µM in the data set on 786-0; 9 µM in the data set on NCI-H460; 19.1 µM in the data set on OVCAR-3. For the same compound, the GI in the data set with HT-29 was determined as 8.2 µM. Also, the TGI at 48 h in data set [2] was 8.8 µM.

In the case of `COc1ccc(/C=C/c2cc(=O)cco2)cc1`, the GI in the data set on U-251 stood at 278.4 µM; in the data set on MCF7 it was 395.9 µM; in data set [1] it was 309.9 µM; with 786-0, 376.8 µM; in the data set on NCI-H460, 606.1 µM; in the data set with OVCAR-3 it was 327.9 µM. Moreover, the GI in the data set on HT-29 came out at 379.2 µM. Besides, in data set [2], the TGI at 48 h was 710 µM.

With `COc1ccc(/C=C/c2cc(=O)cco2)cc1OC`, the GI with U-251 is 338.9 µM; in the data set on MCF7, 953.6 µM; in data set [1], 407.9 µM; in the data set on 786-0 it was 635.4 µM; in the data set on NCI-H460, 545.5 µM; in the data set on OVCAR-3, 540.2 µM. In the data set with HT-29, the GI worked out at 806.7 µM. The same compound yielded a concentration for total growth inhibition (TGI) at 48 h in data set [2] of 690 µM.

For `O=C1C=CCC(/C=C/c2ccccc2C(F)(F)F)N1` (centres undefined), the GI was 69.9 µM with U-251; 120.2 µM in the data set on MCF7; 40.6 µM in data set [1]; 123.4 µM in the data set on 786-0; 194.7 µM in the data set with NCI-H460; 329.3 µM in the data set on OVCAR-3. In addition, the GI in the data set with HT-29 was determined as 195.4 µM. Total growth inhibition in data set [2] (TGI at 48 h) required 249 µM.

Take `COc1cc(/C=C/C2CC(=O)C=CO2)cc(OC)c1OC` (centres undefined): the GI in the data set with U-251 came to 101.8 µM; with MCF7 it was 149.4 µM; in data set [1], 223.2 µM; with 786-0, 125 µM; with NCI-H460, 127.3 µM; with OVCAR-3, 85.4 µM. This compound also came in with a GI in the data set on HT-29 of 134.5 µM. This compound displayed a concentration for total growth inhibition (TGI) at 48 h in data set [2] of 155 µM.

Turning to `COc1cc(OC)c(OC)cc1/C=C/C1CC=CC(=O)N1` (centres undefined), the GI (with U-251; in the data set with MCF7; in data set [1]; in the data set with 786-0; in the data set with NCI-H460; in the data set on OVCAR-3) was over 864.1 µM each time. In the data set with HT-29, this compound displayed a GI of over 864.1 µM. The compound further yielded a TGI at 48 h in data set [2] of over 864 µM.

Take `COc1ccc(/C=C/C2CC(=O)C=CO2)cc1OC` (centres undefined): the GI was 86.9 µM in the data set on U-251; 130.2 µM with MCF7; 145.8 µM in data set [1]; 145.1 µM in the data set with 786-0; 89.6 µM with NCI-H460; 74.3 µM with OVCAR-3. Moreover, the GI with HT-29 came out at 123.2 µM. The same compound returned a TGI at 48 h in data set [2] of 134 µM.

Regarding `COc1ccc(-c2cc(=O)cco2)cc1`, the GI (in the data set on U-251; in the data set with MCF7; in data set [1]; in the data set with 786-0; with NCI-H460; in the data set on OVCAR-3) was over 1236.3 µM in each case. The compound further returned a GI with HT-29 of over 1236.3 µM. For the same compound, the total growth inhibition concentration (TGI) at 48 h in data set [2] is over 1240 µM.

With `COc1cc(OC)c(OC)cc1/C=C/C1CC=CC(=O)O1` (racemic), the GI is 11.5 µM with U-251; 3.8 µM with MCF7; 9.4 µM in data set [1]; 6 µM in the data set with 786-0; 9.8 µM in the data set with NCI-H460; 7.2 µM in the data set on OVCAR-3. For the same compound, the GI in the data set with HT-29 stood at 15.9 µM. Net growth in data set [2] stopped (TGI at 48 h) at 46.9 µM.

Regarding `COc1ccc(C2CC(=O)C(I)=CO2)cc1` (centres undefined), the GI with U-251 came out at 24.4 µM; in the data set on MCF7, 43.2 µM; in data set [1] it was 39.7 µM; with 786-0 it was 27 µM; in the data set on NCI-H460, 74.6 µM; in the data set on OVCAR-3 it was 38.2 µM. This compound also showed a GI with HT-29 of 24.4 µM. The TGI at 48 h in data set [2] stood at 53.3 µM.

Consider `COc1cccc2c1C(=O)c1c(O)c3c(c(O)c1C2=O)C[C@@](O)(C(=O)CO)C[C@@H]3O[C@H]1C[C@H](N)[C@H](O)[C@H](C)O1` [DOXORUBICIN], for which the GI in the data set with U-251 came out at 2.4 µM; in the data set on MCF7 it was 3.7 µM; in data set [1] it was 13.5 µM; with 786-0, 2.1 µM; in the data set on NCI-H460, 1.3 µM; with OVCAR-3 it was 6.3 µM. Also, the GI in the data set with HT-29 came out at 13.9 µM. In addition, total growth inhibition in data set [2] (TGI at 48 h) required 0.8 µM.
